The source made the active and inactive calls. The rule behind the calls is not given here.
How the values were obtained:
[1] = target: Delta-aminolevulinic acid dehydratase (Yersinia enterocolitica W22703, UniProt F4MUJ9); assay: Stimulation of Yersinia enterocolitica recombinant PBGS expressed in Escherichia coli using 5-ALA as substrate
[2] = target: T1, Delta-aminolevulinic acid dehydratase (Escherichia coli (strain K12), UniProt P0ACB2); assay: Stimulation of Escherichia coli recombinant PBGS using 5-ALA as substrate
T1 sequence (P0ACB2 whole entry): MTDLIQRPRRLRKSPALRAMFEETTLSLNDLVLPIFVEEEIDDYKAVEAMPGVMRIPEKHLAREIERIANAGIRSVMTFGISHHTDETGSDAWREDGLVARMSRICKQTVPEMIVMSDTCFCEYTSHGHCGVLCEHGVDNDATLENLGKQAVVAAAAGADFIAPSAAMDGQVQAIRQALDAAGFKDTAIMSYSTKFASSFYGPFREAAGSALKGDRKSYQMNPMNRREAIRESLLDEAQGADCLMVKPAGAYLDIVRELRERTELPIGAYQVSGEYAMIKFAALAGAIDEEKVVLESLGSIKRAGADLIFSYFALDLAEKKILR
How it was run: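 E. coli PBGS at 200 nM subunit in 100 mM BTP-HCl pH 8.1 with 1 mM MgCl2, 10 μM ZnCl2, 5 mM DTT and 0.2 mM 5-ALA, 10 min at 36 °C. Porphobilinogen detected with Ehrlich's reagent. Activity normalized to control with 6.7% DMSO set at 100%. EC50 by log(agonist) vs response variable-slope fit.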

[3] = target: T2, Delta-aminolevulinic acid dehydratase (Homo sapiens, UniProt P13716); assay: Inhibition of human PBGS using 5-ALA as substrate
T2 sequence (P13716 whole entry): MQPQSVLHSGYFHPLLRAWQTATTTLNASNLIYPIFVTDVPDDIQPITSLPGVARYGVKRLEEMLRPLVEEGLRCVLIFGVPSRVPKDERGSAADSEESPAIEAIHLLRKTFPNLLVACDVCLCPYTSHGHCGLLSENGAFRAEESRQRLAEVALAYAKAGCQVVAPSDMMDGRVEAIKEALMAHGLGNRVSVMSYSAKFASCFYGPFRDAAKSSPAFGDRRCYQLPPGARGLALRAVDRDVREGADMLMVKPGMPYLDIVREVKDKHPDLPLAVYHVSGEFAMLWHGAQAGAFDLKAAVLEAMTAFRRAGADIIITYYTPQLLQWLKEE

[4] = target: T3, Delta-aminolevulinic acid dehydratase (Pseudomonas aeruginosa (strain ATCC 15692 / PAO1 / 1C / PRS 101 / LMG12228), UniProt Q59643); assay: Stimulation of Pseudomonas aeruginosa PAO1 recombinant PBGS using 5-ALA as substrate
T3 sequence (Q59643 whole entry): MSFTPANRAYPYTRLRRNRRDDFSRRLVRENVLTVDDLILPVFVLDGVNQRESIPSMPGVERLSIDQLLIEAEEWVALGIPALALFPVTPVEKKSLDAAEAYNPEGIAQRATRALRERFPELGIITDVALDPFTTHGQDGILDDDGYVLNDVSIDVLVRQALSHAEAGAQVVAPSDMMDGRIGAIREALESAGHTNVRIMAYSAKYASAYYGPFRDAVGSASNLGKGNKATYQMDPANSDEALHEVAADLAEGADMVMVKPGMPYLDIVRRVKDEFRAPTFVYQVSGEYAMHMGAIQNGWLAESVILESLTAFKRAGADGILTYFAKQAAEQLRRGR
How it was run: (§1)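 His-tagged PaPBGS at 150 nM subunit in 100 mM Tris-HCl pH 8.0 with 1 mM MgCl2, 100 mM KCl and 0.2 mM 5-ALA, 10 min at 36 °C, with turnover at most 30%. Porphobilinogen read with Ehrlich's reagent. Activity normalized to 6.7% DMSO control as 100%. EC50 from variable-slope agonist fit.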

[5] = target: T4, Delta-aminolevulinic acid dehydratase (Drosophila melanogaster, UniProt Q9VTV9); assay: Inhibition of Drosophila melanogaster recombinant PBGS using 5-ALA as substrate
T4 sequence (Q9VTV9 whole entry): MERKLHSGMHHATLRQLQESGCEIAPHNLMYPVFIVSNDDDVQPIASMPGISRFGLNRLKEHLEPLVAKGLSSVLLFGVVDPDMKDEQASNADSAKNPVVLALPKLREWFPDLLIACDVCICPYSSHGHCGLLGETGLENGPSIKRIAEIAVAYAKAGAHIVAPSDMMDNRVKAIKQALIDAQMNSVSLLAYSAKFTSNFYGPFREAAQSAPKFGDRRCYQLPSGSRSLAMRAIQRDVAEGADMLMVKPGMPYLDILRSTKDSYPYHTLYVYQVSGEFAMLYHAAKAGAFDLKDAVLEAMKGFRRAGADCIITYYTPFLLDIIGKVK

[6] = target: Delta-aminolevulinic acid dehydratase (Pseudomonas aeruginosa (strain ATCC 15692 / PAO1 / 1C / PRS 101 / LMG12228)) (UniProt Q59643); assay: Stimulation of Pseudomonas aeruginosa PAO1 recombinant PBGS using 5-ALA as substrate relative to control; how it was run: as §1
Chain of Delta-aminolevulinic acid dehydratase (Pseudomonas aeruginosa (strain ATCC 15692 / PAO1 / 1C / PRS 101 / LMG12228)) (Q59643 whole entry): as the sequence (Q59643 whole entry) above

[7] = target: T5, Delta-aminolevulinic acid dehydratase, chloroplastic (Pisum sativum, UniProt P30124); assay: Inhibition of Pisum sativum PBGS using 5-ALA as substrate; set-up: species or system Lathyrus oleraceus
T5 sequence (P30124 whole entry): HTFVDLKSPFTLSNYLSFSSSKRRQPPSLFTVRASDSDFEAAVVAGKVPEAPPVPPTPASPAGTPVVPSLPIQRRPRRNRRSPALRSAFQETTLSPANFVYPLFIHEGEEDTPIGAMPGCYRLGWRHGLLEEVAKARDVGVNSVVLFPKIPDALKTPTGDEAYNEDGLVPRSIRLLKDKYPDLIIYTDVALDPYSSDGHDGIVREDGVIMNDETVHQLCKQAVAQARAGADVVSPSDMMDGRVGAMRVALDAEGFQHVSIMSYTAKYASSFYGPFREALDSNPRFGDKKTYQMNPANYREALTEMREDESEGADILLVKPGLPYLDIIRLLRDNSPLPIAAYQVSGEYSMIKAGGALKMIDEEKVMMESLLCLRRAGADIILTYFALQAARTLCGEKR
How it was run: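 Pea (P. sativum) PBGS at 300 nM subunit in 100 mM BTP-HCl pH 8.5 with 1 mM MgCl2, 5 mM DTT and 0.2 mM 5-ALA, 15 min at 36 °C. Porphobilinogen detected with Ehrlich's reagent. Activity normalized to 6.7% DMSO control as 100%. IC50 from variable-slope normalized-response fit.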

[8] = Stimulation of Toxoplasma gondii recombinant PBGS using 5-ALA as substrate
How it was run: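 T. gondii PBGS, expressed from pET-21b in BL21 E. coli and purified, at 250 nM subunit in 100 mM Tris-HCl pH 8.0 with 1 mM MgCl2, 5 mM DTT and 0.2 mM 5-ALA, 20 min at 36 °C. Porphobilinogen detected with Ehrlich's reagent. Activity normalized to 6.7% DMSO control. EC50 by variable-slope agonist fit.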

[9] = target: Delta-aminolevulinic acid dehydratase (Pseudomonas aeruginosa (strain ATCC 15692 / PAO1 / 1C / PRS 101 / LMG12228)) (UniProt Q59643); assay: Inhibition of Pseudomonas aeruginosa PAO1 recombinant PBGS using 5-ALA as substrate at […]
[10] = target: T6, Delta-aminolevulinic acid dehydratase (Wolbachia sp. subsp. Brugia malayi (strain TRS), UniProt Q5GSR3); assay: Inhibition of C-terminal His-tagged Wolbachia PBGS using 5-ALA as substrate
T6 sequence (Q5GSR3 whole entry): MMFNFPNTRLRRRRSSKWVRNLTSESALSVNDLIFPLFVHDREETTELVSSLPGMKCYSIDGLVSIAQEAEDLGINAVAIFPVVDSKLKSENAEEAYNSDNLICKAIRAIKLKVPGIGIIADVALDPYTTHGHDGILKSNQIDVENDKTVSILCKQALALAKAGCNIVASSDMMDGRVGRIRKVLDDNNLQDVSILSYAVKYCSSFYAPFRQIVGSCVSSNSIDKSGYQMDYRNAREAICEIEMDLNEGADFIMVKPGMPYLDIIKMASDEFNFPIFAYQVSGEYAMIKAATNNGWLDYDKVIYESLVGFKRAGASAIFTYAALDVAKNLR

Toxoplasma gondii [11] = assay: Stimulation of Toxoplasma gondii recombinant PBGS using 5-ALA as substrate relative to control
How it was run: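 Recombinant T. gondii PBGS (hemB in pET-21b, expressed in BL21 E. coli) at 250 nM subunit in 100 mM Tris-HCl pH 8.0, 1 mM MgCl2, 5 mM DTT, with 200 μM 5-ALA, 20 min at 36 °C. Porphobilinogen was read with Ehrlich's reagent, and turnover was kept at or below 30%.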

[12] = target: T7, Delta-aminolevulinic acid dehydratase (Escherichia coli (strain K12)) (UniProt P0ACB2); assay: Stimulation of Escherichia coli recombinant PBGS using 5-ALA as substrate relative to control
T7 sequence (whole entry): T1 sequence (P0ACB2 whole entry)
How it was run: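 E. coli PBGS at 200 nM subunit in 100 mM BTP-HCl pH 8.1 with 1 mM MgCl2, 10 μM ZnCl2, 5 mM DTT and 0.2 mM 5-ALA, 10 min at 36 °C. Porphobilinogen detected with Ehrlich's reagent. EC50 by log(agonist) vs response variable-slope fit.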

[13] = target: Delta-aminolevulinic acid dehydratase (Yersinia enterocolitica W22703) (UniProt F4MUJ9); assay: Stimulation of Yersinia enterocolitica recombinant PBGS expressed in Escherichia coli using 5-ALA as substrate relative to control
Chain of Delta-aminolevulinic acid dehydratase (Yersinia enterocolitica W22703) (F4MUJ9 as listed by the source): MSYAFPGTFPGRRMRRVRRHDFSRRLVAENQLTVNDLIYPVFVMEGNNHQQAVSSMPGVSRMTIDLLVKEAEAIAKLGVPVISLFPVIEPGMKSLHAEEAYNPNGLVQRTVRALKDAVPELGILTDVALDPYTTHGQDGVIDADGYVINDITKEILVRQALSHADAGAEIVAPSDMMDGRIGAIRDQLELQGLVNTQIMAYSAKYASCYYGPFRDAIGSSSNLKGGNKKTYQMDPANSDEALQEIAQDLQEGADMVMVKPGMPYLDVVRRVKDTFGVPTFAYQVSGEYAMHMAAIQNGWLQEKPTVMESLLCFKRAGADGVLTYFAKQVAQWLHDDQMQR
How it was run: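 Y. enterocolitica PBGS, expressed in E. coli from pET3, at 150 nM subunit in 100 mM BTP-HCl pH 8.0 with 1 mM MgCl2, 5 mM DTT, 100 mM KCl and 0.2 mM 5-ALA, 10 min at 36 °C. Porphobilinogen read with Ehrlich's reagent. Activity normalized to 6.7% DMSO control as 100%. EC50 from variable-slope agonist fit.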

[14] = target: Delta-aminolevulinic acid dehydratase (Yersinia enterocolitica W22703) (UniProt F4MUJ9); assay: Stimulation of Yersinia enterocolitica recombinant PBGS expressed in Escherichia coli using 5-ALA as substrate at […]
[15] = target: T7, Delta-aminolevulinic acid dehydratase (Escherichia coli (strain K12)); assay: Stimulation of Escherichia coli recombinant PBGS using 5-ALA as substrate at […]
[16] = target: T3, Delta-aminolevulinic acid dehydratase; assay: Inhibition of Pseudomonas aeruginosa PAO1 recombinant PBGS using 5-ALA as substrate
How it was run: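 Turnover kept at or below 30%. Porphobilinogen measured with Ehrlich's reagent. IC50 by variable-slope fit of activity normalized to DMSO control.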

[17] = target: Delta-aminolevulinic acid dehydratase (Yersinia enterocolitica W22703) (UniProt F4MUJ9); assay: Inhibition of Yersinia enterocolitica recombinant PBGS expressed in Escherichia coli using 5-ALA as substrate at […]
[18] = target: Delta-aminolevulinic acid dehydratase (Pseudomonas aeruginosa (strain ATCC 15692 / PAO1 / 1C / PRS 101 / LMG12228)) (UniProt Q59643); assay: Stimulation of Pseudomonas aeruginosa PAO1 recombinant PBGS using 5-ALA as substrate at […]
[19] = Ratio of IC50 for Pisum sativum PBGS to IC50 for C-terminal His-tagged Wolbachia PBGS
Toxoplasma gondii [20] = assay: Inhibition of Toxoplasma gondii recombinant PBGS using 5-ALA as substrate at […]
[21] = target: T7, Delta-aminolevulinic acid dehydratase (Escherichia coli (strain K12)); assay: Inhibition of Escherichia coli recombinant PBGS using 5-ALA as substrate at […]
Toxoplasma gondii [22] = assay: Stimulation of Toxoplasma gondii recombinant PBGS using 5-ALA as substrate at […]

Chain of Delta-aminolevulinic acid dehydratase (Yersinia enterocolitica W22703, UniProt F4MUJ9) (F4MUJ9 whole entry, one chain of several): as the sequence (F4MUJ9 as listed by the source) above

O=C(NCCc1nc2c(C(=O)O)cccc2n1Cc1cccc(C(F)(F)F)c1)c1cccs1
EC50 [1]: 23 µM | EC50 [2]: 19 µM | IC50 [3]: 500 µM | EC50 [4]: 15 µM | IC50 [5]: > 1000 µM | Smax [6]: 136% | IC50 [7]: > 500 µM | EC50 [8]: 21 µM | inhibition [9]: inactive | IC50 [10]: 500 µM | Smax (Toxoplasma gondii [11]): 130% | Smax [12]: 116% | Smax [13]: 123%

O=C(O)c1c2c(nc3ccccc13)CCN(C(=O)c1cccc(C(F)(F)F)c1)C2
Smax [14]: 100% | Smax [15]: 100% | IC50 [16]: 475 µM | IC50 [5]: > 1000 µM | IC50 [7]: 88.2 µM | inhibition [17]: inactive | inhibition [9]: inactive | Smax [18]: 100% | Ratio IC50 [19]: 10 | inhibition (Toxoplasma gondii [20]): inactive | inhibition [21]: inactive | Smax (Toxoplasma gondii [22]): 100%

From ChEMBL document CHEMBL3286371, “wALADin benzimidazoles differentially modulate the function of porphobilinogen synthase orthologs” (J Med Chem, 2014)
